Measurements reported in ChEMBL document CHEMBL5096226, “Structure-Activity Relationship Study of Momordica Saponin II Derivatives as Vaccine Adjuvants” (J Med Chem, 2022).
Calls of active or inactive are those of the source.

Assays:
Format in all cases: functional, organism-based
Mus musculus [1] = assay: Immuno-adjuvant activity in BALB/c mouse assessed as increase in anti-OVA IgG antibody in serum at 50 ug, sc administered on day 0, 14 and 28 and measured at 2, 4 and 6 weeks in presence of chicken egg ovalbumin by ELISA; details: dose 50.0 µg, time 2-6 weeks
Summary of the method: (§1)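 Female BALB/c mice (8–10 wk, six per group) immunized s.c. with OVA 20 μg ± adjuvant on days 0, 14, 28. Tail-vein serum taken before each dose and 2 wk after the last. ELISA on OVA-coated (0.1 μg/mL) plates in borate saline pH 8.2. Twofold serum dilutions in duplicate, overnight at 4 °C. HRP anti-mouse IgG/subclass applied 4 h, OPD substrate, read at 490 nm. Concentrations from reference-serum standard curves (4-parameter fit).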

Mus musculus [2] = assay: Immuno-adjuvant activity in BALB/c mouse assessed as increase in anti-OVA IgG1 antibody in serum at 100 ug, sc administered on day 0, 14 and 28 and measured at 4 weeks in presence of chicken egg ovalbumin by ELISA; details: dose 100.0 µg; summary of the method: as §1
Mus musculus [3] = assay: Immuno-adjuvant activity in BALB/c mouse assessed as increase in anti-OVA Ig2a antibody in serum at 100 ug, sc administered on day 0, 14 and 28 and measured at 4 and 6 weeks in presence of chicken egg ovalbumin by ELISA; details: dose 100.0 µg, time 4-6 weeks; summary of the method: as §1
Splenocyte [4] = assay: Immuno-adjuvant activity in BALB/c mouse Splenocyte assessed as increase in CD8+ T cells at 100 ug, sc administered on day 0, 14 and 28 and measured at week 6 post immunization by flow cytometry analysis; details: dose 100.0 µg, time 6.0 weeks
Summary of the method: (§2)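 Female BALB/c mice (8–10 wk, six per group) given OVA 20 μg s.c. with adjuvant on days 0, 14, 28; spleens taken at week 6. Splenocytes stained with viability dye, Fc-blocked, surface-stained 30 min. For intracellular cytokines, cells stimulated 5 h with leukocyte activation cocktail plus GolgiPlug, then fixed/permeabilized. IL-21 detected with IL-21R Fc chimera. All steps at 4 °C. Read as MFI, mean ± SEM.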

Splenocyte [5] = assay: Immuno-adjuvant activity in BALB/c mouse Splenocyte assessed as increase in CD4+ T cells at 100 ug, sc administered on day 0, 14 and 28 and measured at week 6 post immunization by flow cytometry analysis; details: dose 100.0 µg, time 6.0 weeks; summary of the method: as §2
Mus musculus [6] = assay: Immuno-adjuvant activity in BALB/c mouse Splenocyte assessed as increase in CD4+ surface expression of PD-1 at 50 ug, sc administered on day 0, 14 and 28 and measured at week 6 post immunization by flow cytometry analysis; details: dose 50.0 µg, time 6.0 weeks; summary of the method: as §2
Mus musculus [7] = assay: Immuno-adjuvant activity in BALB/c mouse assessed as increase in IL-4 expressing CD4+ effector T cells in spleen at 100 ug, sc administered on day 0, 14 and 28 and measured at week 6 post immunization by flow cytometry analysis; details: T-cell, dose 100.0 µg, time 6.0 weeks; summary of the method: as §2
Mus musculus [8] = assay: Immuno-adjuvant activity in BALB/c mouse assessed as increase in IL-21 expressing CD4+ effector T cells in spleen at 100 ug, sc administered on day 0, 14 and 28 and measured at week 6 post immunization by flow cytometry analysis; details: T-cell, dose 100.0 µg, time 6.0 weeks; summary of the method: as §2
Mus musculus [9] = assay: Immuno-adjuvant activity in BALB/c mouse assessed as increase in follicular helper T cells in spleen at 100 ug, sc administered on day 0, 14 and 28 and measured at week 6 post immunization by flow cytometry analysis; details: T-cell, dose 100.0 µg, time 6.0 weeks
Summary of the method: (§3)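 Female BALB/c mice (8–10 wk, six per group), OVA 20 μg s.c. plus adjuvant on days 0, 14, 28; spleens collected week 6. Single-cell splenocyte suspensions stained and analysed by flow cytometry. TFH gated PD-1+Bcl6+Foxp3−CD4+CD3+, TFR PD-1+Bcl6+Foxp3+CD4+CD3+, dark zone GC B cells CXCR4hiCD86loFas+GL-7+CD19+. Steps at 4 °C. Mean ± SEM; unpaired t tests.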

Mus musculus [10] = assay: Immuno-adjuvant activity in BALB/c mouse assessed as increase in CD19+ B cells in spleen at 100 ug, sc administered on day 0, 14 and 28 and measured at week 6 post immunization by flow cytometry analysis; details: dose 100.0 µg, time 6.0 weeks; summary of the method: as §3
Mus musculus [11] = assay: Immuno-adjuvant activity in BALB/c mouse assessed as increase in ratio of TFH to TFR cells at 100 ug, sc administered on day 0, 14 and 28 and measured at week 6 post immunization by flow cytometry analysis; details: dose 100.0 µg, time 6.0 weeks; summary of the method: as §3
Mus musculus [12] = assay: Immuno-adjuvant activity in BALB/c mouse assessed as reduction in TFR cells in spleen at 100 ug, sc administered on day 0, 14 and 28 and measured at week 6 post immunization by flow cytometry analysis; details: dose 100.0 µg, time 6.0 weeks; summary of the method: as §3
Mus musculus [13] = assay: Immuno-adjuvant activity in BALB/c mouse assessed as increase in dark zone B cells at 100 ug, sc administered on day 0, 14 and 28 and measured at week 6 post immunization by flow cytometry analysis; details: dose 100.0 µg, time 6.0 weeks; summary of the method: as §3
Mus musculus [14] = assay: Immuno-adjuvant activity in BALB/c mouse assessed as increase in anti-OVA IgG antibody in serum at 20 ug, sc administered on day 0, 14 and 28 and measured at 2, 4 and 6 weeks in presence of chicken egg ovalbumin by ELISA; details: dose 20.0 µg, time 2-6 weeks; summary of the method: as §1
Mus musculus [15] = assay: Immuno-adjuvant activity in BALB/c mouse assessed as increase in anti-OVA IgG2a antibody in serum at 20 ug, sc administered on day 0, 14 and 28 and measured at 2 weeks in presence of chicken egg ovalbumin by ELISA; details: dose 20.0 µg; summary of the method: as §1
Mus musculus [16] = assay: Immuno-adjuvant activity in BALB/c mouse assessed as increase in anti-OVA Ig2a antibody in serum at 20 ug, sc administered on day 0, 14 and 28 and measured at 4 and 6 weeks in presence of chicken egg ovalbumin by ELISA; details: dose 20.0 µg, time 4-6 weeks; summary of the method: as §1
Mus musculus [17] = assay: Immuno-adjuvant activity in BALB/c mouse Splenocyte assessed as increase in CD8+ T cells at 20 ug, sc administered on day 0, 14 and 28 and measured at week 6 post immunization by flow cytometry analysis; details: dose 20.0 µg, time 6.0 weeks; summary of the method: as §2
Mus musculus [18] = assay: Immuno-adjuvant activity in BALB/c mouse Splenocyte assessed as increase in CD4+ T cells at 20 ug, sc administered on day 0, 14 and 28 and measured at week 6 post immunization by flow cytometry analysis; details: dose 20.0 µg, time 6.0 weeks; summary of the method: as §2
Mus musculus [19] = assay: Immuno-adjuvant activity in BALB/c mouse assessed as increase in IL-4 expressing CD4+ effector T cells in spleen at 20 ug, sc administered on day 0, 14 and 28 and measured at week 6 post immunization by flow cytometry analysis; details: T-cell, dose 20.0 µg, time 6.0 weeks; summary of the method: as §2
Mus musculus [20] = assay: Immuno-adjuvant activity in BALB/c mouse assessed as increase in IL-21 expressing CD4+ effector T cells in spleen at 20 ug, sc administered on day 0, 14 and 28 and measured at week 6 post immunization by flow cytometry analysis; details: T-cell, dose 20.0 µg, time 6.0 weeks; summary of the method: as §2
Mus musculus [21] = assay: Immuno-adjuvant activity in BALB/c mouse assessed as increase in follicular helper T cells in spleen at 20 ug, sc administered on day 0, 14 and 28 and measured at week 6 post immunization by flow cytometry analysis; details: T-cell, dose 20.0 µg, time 6.0 weeks; summary of the method: as §3
Mus musculus [22] = assay: Immuno-adjuvant activity in BALB/c mouse assessed as increase in CD19+ B cells in spleen at 20 ug, sc administered on day 0, 14 and 28 and measured at week 6 post immunization by flow cytometry analysis; details: dose 20.0 µg, time 6.0 weeks; summary of the method: as §3
Mus musculus [23] = assay: Immuno-adjuvant activity in BALB/c mouse assessed as increase in ratio of TFH to TFR cells at 20 ug, sc administered on day 0, 14 and 28 and measured at week 6 post immunization by flow cytometry analysis; details: dose 20.0 µg, time 6.0 weeks; summary of the method: as §3
Mus musculus [24] = assay: Immuno-adjuvant activity in BALB/c mouse assessed as reduction in TFR cells in spleen at 20 ug, sc administered on day 0, 14 and 28 and measured at week 6 post immunization by flow cytometry analysis; details: dose 20.0 µg, time 6.0 weeks; summary of the method: as §3
Mus musculus [25] = assay: Immuno-adjuvant activity in BALB/c mouse assessed as increase in dark zone B cells at 20 ug, sc administered on day 0, 14 and 28 and measured at week 6 post immunization by flow cytometry analysis; details: dose 20.0 µg, time 6.0 weeks; summary of the method: as §3

Measured: Activity

C[C@@H]1O[C@@H](O[C@H]2[C@H](O)[C@@H](C(=O)NCCCCCCCCCCC(=O)OCc3ccccc3)O[C@@H](O[C@H]3CC[C@]4(C)[C@H]5CC=C6[C@@H]7CC(C)(C)CC[C@]7(C(=O)O[C@@H]7O[C@H](C)[C@H](O)[C@H](O)[C@H]7O[C@@H]7O[C@@H](C)[C@H](O[C@@H]8OC[C@@H](O)[C@H](O)[C@H]8O)[C@@H](O[C@@H]8O[C@H](CO)[C@@H](O)[C@H](O[C@@H]9OC[C@@H](O)[C@H](O)[C@H]9O)[C@H]8O)[C@H]7O)[C@H](O)C[C@@]6(C)[C@]5(C)CC[C@H]4[C@]3(C)C=O)[C@@H]2O[C@@H]2O[C@H](CO)[C@H](O)[C@H](O)[C@H]2O)[C@H](O)[C@H](O)[C@H]1O
active: Mus musculus [1] | Mus musculus [2] | Mus musculus [3] | Splenocyte [4] | Splenocyte [5] | Mus musculus [6] | Mus musculus [7] | Mus musculus [8] | Mus musculus [9] | Mus musculus [10] | Mus musculus [11] | Mus musculus [12] | Mus musculus [13]

CC[C@H](C)[C@H](C[C@H](O)CC(=O)O[C@@H]1[C@H](O)[C@@H](O[C@@H]2O[C@@H](C)[C@H](O[C@@H]3OC[C@@H](O)[C@H](O[C@@H]4OC[C@](O)(CO)[C@H]4O)[C@H]3O)[C@@H](O)[C@H]2O)[C@H](OC(=O)[C@]23CCC(C)(C)C[C@H]2C2=CC[C@@H]4[C@@]5(C)CC[C@H](O[C@@H]6O[C@H](C(=O)O)[C@@H](O)[C@H](O[C@@H]7OC[C@@H](O)[C@H](O)[C@H]7O)[C@H]6O[C@@H]6O[C@H](CO)[C@H](O)[C@H](O)[C@H]6O)[C@@](C)(C=O)[C@@H]5CC[C@@]4(C)[C@]2(C)C[C@H]3O)O[C@@H]1C)OC(=O)C[C@@H](O)C[C@H](O[C@@H]1O[C@@H](CO)[C@H](O)[C@H]1O)[C@@H](C)CC
active: Mus musculus [14] | Mus musculus [15] | Mus musculus [16] | Mus musculus [17] | Mus musculus [18] | Mus musculus [19] | Mus musculus [20] | Mus musculus [21] | Mus musculus [22] | Mus musculus [23] | Mus musculus [24] | Mus musculus [25]
